PvdQ inh = blocks Pseudomonas aeruginosa PvdQ acylase activity | purified PvdQ acylase, fluorescence plate reader | inhibition, % at 10 µM | actives 0.063% (n = 340,000) | AID 488965; in the data active = inhibition above about 30%, passing the limit was not always enough; inconclusive = no clear call, values can overlap the other calls;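 also: 0% = vehicle neutral wells and 100% = reference inhibitor wells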
PDI turbidity = PDI (human) enzyme inhibition; AID 588391; inhibition, % at 10 µM; actives 0.052% (n = 350,000); P07237; PDI insulin aggregation turbidity, A650, 90 min;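 active = mean inhibition across replicates of 30% or more, whatever share of single replicates reach that level; inconclusive = mean inhibition below 30% while every single replicate reaches 30%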
HIV Env fusion = inhibitors of HIV Env-mediated cell fusion; HeLa-JRFL Env/CEM21 cell fusion, luciferase; inhibition, % at 12.3 µM; actives 1.1% (n = 360,000);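 active = mean replicate inhibition score of at least 50 and every replicate individually at or above 50; inconclusive = only one of the two criteria met; inactive = mean below 50 and not all replicates reaching 50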;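 also: 0% = plate neutral controls and 100% = maraviroc near 300 nM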
ERp5 inh = ERp5 (human) disulfide isomerase inhibition | ERp5 insulin aggregation, absorbance 650 nm, 90 min | Q15084 | AID 651711 | actives 0.05% (n = 350,000) | inhibition, % at 9.99 µM;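 active = mean replicate inhibition above about 25%, with every replicate also reaching it, limit read from the data, passing the limit was not always enough; inconclusive = only one of those two criteria met; inactive = neither criterion met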
Target sequence (Q15084 whole entry, looked up): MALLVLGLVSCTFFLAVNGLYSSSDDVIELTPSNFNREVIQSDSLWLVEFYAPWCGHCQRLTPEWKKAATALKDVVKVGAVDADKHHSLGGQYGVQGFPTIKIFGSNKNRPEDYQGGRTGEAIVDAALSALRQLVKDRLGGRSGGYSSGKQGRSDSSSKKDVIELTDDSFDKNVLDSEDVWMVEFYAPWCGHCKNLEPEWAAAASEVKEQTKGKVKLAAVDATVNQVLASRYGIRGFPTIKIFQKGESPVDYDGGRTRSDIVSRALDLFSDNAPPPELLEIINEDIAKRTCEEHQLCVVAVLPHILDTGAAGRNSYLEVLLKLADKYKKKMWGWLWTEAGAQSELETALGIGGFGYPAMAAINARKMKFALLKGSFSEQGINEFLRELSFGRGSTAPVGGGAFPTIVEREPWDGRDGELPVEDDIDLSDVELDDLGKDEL
FN deposition inh = fibronectin deposition inhibition. AID 743247. AH1F fibroblasts, Alexa488-fibronectin deposition fluorescence, overnight. inhibition, % at 12.6 µM. actives 0.086% (n = 350,000);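 active = mean inhibition across replicates of 30% or more, regardless of how many single replicates reach that level; inconclusive = mean under 30% yet at least half of replicates reach 30%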;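 also: positive control wells lacked labelled fibronectin entirely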
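Material: AH1F fibroblasts assembling fluorescent fibronectin matrix; amount: 10000 AH1F cells/well; medium: DMEM, 2% serum; reagent: Alexa488-fibronectin, 24 nM final in well; dosing: single compound dose, delivered by pin transfer; incubation: 1 h adhesion, overnight exposure; detection: fluorescence after three HBSS washes, excitation 485 nm, emission 525 nm; measure: fibronectin deposition inhibition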
Ecoli rRNA inh = selective bacterial rRNA inhibition in E. coli. E. coli WT GFP vs humanized-ribosome RFP mutants, fluorescence, 24 h; hits give low values; DMSO median 0, no signal -100. actives 1.6% (n = 350,000). GFP signal change (wild-type ribosome), % (concentration not given with the values);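 active = significant combined selectivity score with lowered wild-type GFP, culture density cut under 30%, mutant RFP and density less affected; inactive = any of these conditions unmet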
* hit, by the source's call; ? = inconclusive; nt = no result shown; ! = not active in a repeat; [ ] = remark or other dose. Shown are actives, neighbours in structure and some others; about 2.2% of the full set was active somewhere.

SMILES	PvdQ inh	PDI turbidity	HIV Env fusion	ERp5 inh	FN deposition inh	Ecoli rRNA inh
CCCCCCCCN1[C@@H](CC(C)=O)c2cc(C(F)(F)F)ccc2S1(=O)=O	-5	-5	61*	-1	-23	-2
C[C@@H]1CCCCO[C@@H](CN(C)C(=O)Nc2ccc(C(F)(F)F)cc2)[C@H](C)CN([C@@H](C)CO)C(=O)c2cc(NS(C)(=O)=O)ccc2O1	nt	nt	12[16.7 µM]	-1	nt	-5
O=C(Cc1coc2cc(O)ccc12)N1CCN(S(=O)(=O)c2ccc(Br)cc2)CC1	-4	-3	2	0	-3	-20*
COC(=O)c1cc(C(=O)OC)n(Cc2ccc(F)cc2)n1	-16	0	-57	2	5	0
CCCNC(=O)N(C)C[C@H]1Oc2cc(C3=CCCC3)ccc2S(=O)(=O)N([C@@H](C)CO)C[C@H]1C	nt	nt	10[16.7 µM]	-6	nt	-1
c1ccc2c(c1)ncn2CCCCOc1ccc2c(c1)CCC2	-14	7	88*	nt	-2	nt
CCOC(=O)N1CCC(NC(=O)C2CCN(c3nc(-c4ccc(OC)cc4)no3)CC2)CC1	-6	-3	34*	nt	8	nt
CN1CCN(CC(=O)n2c3c(c4ccccc42)CCCC3)CC1	-1	-13	nt	nt	nt	nt
CC(=O)N[C@H]1CC[C@H](CC(=O)NCc2ccc(Cl)cc2)O[C@@H]1CO	nt	nt	3[16.7 µM]	-2	nt	1
CC(C)C(NC(=O)c1ccc(F)cc1)C(=O)N1CCOCC1 (configuration not stated)	-3	-7	2	27*	-8	2
COc1ccc(CNCc2cccc(Cl)c2)cc1	43*	0	15	4	5	7
COc1ccc(CC(=O)NNC(=S)Nc2ccccc2)cc1Cl	-7	2	1	5	-12	-27*
CC(=O)c1ccc(S(=O)(=O)N2CCN(C(=O)C(=O)c3cccc(C(F)(F)F)c3)CC2)cc1	nt	nt	6	1	7	11
C[C@H](CO)N1C[C@H](C)[C@H](CN(C)S(=O)(=O)c2ccc(C#N)cc2)Oc2ncc(-c3cc4ccccc4o3)cc2C1=O	nt	nt	nt	-2	-6	-4
CCCC(=O)N1CC2(CCN(C(=O)NC(C)C)CC2)c2c([nH]c3cc(OC)ccc23)[C@@H]1CO	nt	nt	nt	0	nt	1
CCCNC(=O)N(C)C[C@@H]1Oc2ncc(Br)cc2C(=O)N([C@H](C)CO)C[C@H]1C	nt	nt	nt	3	2	5
Cc1nn(-c2ccccc2)nc1C(=O)NNC(=O)c1cccc2ccccc12	-3	8	-13	0	-5	-21*
CNC[C@H]1Oc2ccc(NS(=O)(=O)c3ccc(Cl)cc3)cc2C(=O)N([C@@H](C)CO)C[C@H]1C	nt	nt	nt	-5	nt	3
NC(=O)CSc1nnc(-c2cnccn2)n1-c1ccccc1	-1	2	nt	nt	nt	nt
Cn1cccc1C(=O)OCC(=O)NCCc1ccc(S(N)(=O)=O)cc1	-10	-6	72*	-4	-6	4
C[C@H]1CN(C)C(=O)c2cc([N+](=O)[O-])ccc2O[C@@H]1CN(C)C(=O)OC(C)(C)C	nt	nt	nt	nt	1	-2
O=C1O[C@@H](Cc2ccccc2)[C@H]2[C@@H]3C=CCCC=C3CN2C12CCCC2	nt	nt	-13[16.7 µM]	1	nt	nt
CCC(=O)N1[C@H](CO)[C@H](c2ccc(C3=CCCCC3)cc2)[C@@H]1CN(C)C(C)=O	nt	nt	nt	3	-1	-5
O=C(CCCSc1nc2ccccc2[nH]1)NC(c1ccccc1)c1ccccc1	1	-4	32	5	-4	-40*
O=C(COC(=O)c1cc(S(=O)(=O)N2CCOCC2)ccc1O)NCc1ccc2c(c1)OCO2	-12	-3	82*	-1	-1	-5
SMILES	PvdQ inh	PDI turbidity	HIV Env fusion	ERp5 inh	FN deposition inh	Ecoli rRNA inh
O=C(NNc1ccc([N+](=O)[O-])cc1)Nc1ccccc1	-4	4	-22	0	-1	9
COc1ccc(C(=O)c2cnc3ccccc3c2-c2ccccc2)cc1	0	-1	91*	nt	nt	nt
O=C(C[C@@H]1CC[C@H]2[C@@H](COC[C@@H](O)CN2C(=O)c2cccnc2)O1)NC1Cc2ccccc2C1	nt	nt	19[16.7 µM]	0	-1	-2
C[C@@H]1CCCCO[C@H](CN(C)CC2CCCCC2)[C@@H](C)CN([C@@H](C)CO)C(=O)c2cc(NS(=O)(=O)c3cn(C)cn3)ccc2O1	nt	nt	19[16.7 µM]	-3	nt	0
CC(C)n1c(N2CCN(C(=O)Nc3ccc(Cl)cc3)CC2)nc2ccccc21	-9	2	-13	10	5	-38
CO[C@@H]1CN(C)C(=O)c2ccc(NC(=O)NC(C)C)cc2OC[C@H](C)N(CC2CC2)C[C@H]1C	nt	nt	-5[16.7 µM]	-1	nt	-6
COc1ccc(C2=NNC(=Nc3cc(S(=O)(=O)N(C)C)ccc3C)SC2)c(OC)c1	-14	3	67*	-6	-6	16
O=C(N[C@@H]1CC[C@@H](CCNS(=O)(=O)c2ccccc2)O[C@@H]1CO)c1cccc(F)c1	nt	nt	-12[16.7 µM]	4	-4	0
CN(C)c1ccc(NC(=S)Nc2ccc3c(c2)c(=O)n(C)n3-c2ccc(C(C)(C)C)cc2)cc1	nt	14	58*	-2	-2	3
CO[C@H]1CN(C)C(=O)c2ccc(NS(=O)(=O)C3CCCCC3)cc2OC[C@@H](C)NC[C@@H]1C	nt	nt	nt	nt	6	4
Cc1cccc(-n2ncc3c2CCCC3NC(=O)c2cccs2)c1C (configuration not stated)	nt	-8	1	-3	nt	2
C[C@@H]1CN([C@@H](C)CO)C(=O)c2cc(NC(=O)Nc3ccccc3)ccc2O[C@@H]1CN(C)S(=O)(=O)c1ccccc1	nt	nt	-28[16.7 µM]	2	nt	3
COc1ccc(NC(=S)NCc2ccco2)cc1	-19	-4	nt	nt	nt	nt
C=CCn1c(SCC(=O)Nc2ccc3c(c2)OCO3)nnc1-c1ccccc1OC	-1	-6	nt	nt	nt	nt

Compound activity: PubChem, Broad Institute
